Laboratory results reported in ChEMBL document CHEMBL4145662, “Novel Nonsteroidal Progesterone Receptor (PR) Antagonists with a Phenanthridinone Skeleton” (ACS Med Chem Lett, 2018).
Calls of active or inactive are those of the source. No cut-off for these calls is given here.

Key:
Androgen receptor = target: T1, Androgen receptor (Homo sapiens, UniProt P10275); assay: Antagonist activity at human CMX-AR expressed in HEK293 cells assessed as reduction in dihydrotestosterone-induced transactivation activity after 24 hrs by luciferase reporter gene assay; format: cell-based
T1 sequence (P10275 whole entry): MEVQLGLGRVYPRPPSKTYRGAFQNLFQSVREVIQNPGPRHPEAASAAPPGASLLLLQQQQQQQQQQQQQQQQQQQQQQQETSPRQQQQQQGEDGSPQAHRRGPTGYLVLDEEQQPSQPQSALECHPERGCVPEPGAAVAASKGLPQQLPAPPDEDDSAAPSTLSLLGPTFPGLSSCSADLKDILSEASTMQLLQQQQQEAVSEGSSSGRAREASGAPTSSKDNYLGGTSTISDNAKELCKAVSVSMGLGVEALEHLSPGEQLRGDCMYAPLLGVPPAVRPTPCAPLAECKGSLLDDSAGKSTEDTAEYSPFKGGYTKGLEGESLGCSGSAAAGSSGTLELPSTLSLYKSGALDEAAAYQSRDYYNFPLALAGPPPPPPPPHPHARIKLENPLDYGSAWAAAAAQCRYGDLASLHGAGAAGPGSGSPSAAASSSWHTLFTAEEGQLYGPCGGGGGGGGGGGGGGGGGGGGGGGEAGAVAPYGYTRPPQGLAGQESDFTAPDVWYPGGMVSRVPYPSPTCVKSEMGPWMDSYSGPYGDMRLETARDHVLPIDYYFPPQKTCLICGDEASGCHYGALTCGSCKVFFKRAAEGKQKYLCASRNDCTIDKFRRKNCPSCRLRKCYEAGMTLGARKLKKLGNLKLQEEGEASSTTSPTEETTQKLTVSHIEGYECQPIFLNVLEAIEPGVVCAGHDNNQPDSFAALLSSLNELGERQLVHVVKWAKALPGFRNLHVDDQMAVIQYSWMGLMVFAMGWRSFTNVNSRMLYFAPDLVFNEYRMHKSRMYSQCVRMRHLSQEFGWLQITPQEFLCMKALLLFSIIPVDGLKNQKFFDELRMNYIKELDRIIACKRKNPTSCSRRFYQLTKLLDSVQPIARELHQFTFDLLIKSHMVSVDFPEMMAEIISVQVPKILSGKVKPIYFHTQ
Summary of the method: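 AR antagonism measured by reporter gene assay with dihydrotestosterone (0.3 nM) as agonist.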

[1] = target: T2, Oxysterols receptor LXR-beta (Homo sapiens) (UniProt P55055); assay: Antagonist activity at human GAL4N-fused LXRbeta LBD expressed in HEK293 cells assessed as reduction in T0901317-induced transactivation activity at 20 uM after 24 hrs by luciferase reporter gene assay; format: cell-based
T2 sequence (whole entry): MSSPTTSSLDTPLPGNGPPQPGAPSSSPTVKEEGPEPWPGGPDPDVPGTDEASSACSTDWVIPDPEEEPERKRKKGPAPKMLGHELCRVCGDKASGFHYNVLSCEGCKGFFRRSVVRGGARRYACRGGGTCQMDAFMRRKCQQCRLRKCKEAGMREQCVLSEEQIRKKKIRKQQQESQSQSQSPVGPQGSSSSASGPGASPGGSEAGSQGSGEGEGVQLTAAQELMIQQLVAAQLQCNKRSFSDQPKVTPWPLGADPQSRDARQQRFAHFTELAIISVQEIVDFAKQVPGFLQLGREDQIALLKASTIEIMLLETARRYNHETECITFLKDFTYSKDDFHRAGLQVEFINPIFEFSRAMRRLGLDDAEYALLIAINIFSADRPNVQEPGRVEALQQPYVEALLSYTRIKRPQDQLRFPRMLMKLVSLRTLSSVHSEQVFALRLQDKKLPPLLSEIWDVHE

[2] = target: T3, Oxysterols receptor LXR-beta (Homo sapiens, UniProt P55055); assay: Antagonist activity at human GAL4N-fused LXRbeta LBD expressed in HEK293 cells assessed as reduction in T0901317-induced transactivation activity after 24 hrs by luciferase reporter gene assay; format: cell-based
T3 sequence (P55055 whole entry): T2 sequence (whole entry)

[3] = target: T4, Nuclear receptor ROR-gamma (Homo sapiens, UniProt P51449); assay: Antagonist activity at human RORgamma1 expressed in HEK293 cells after 24 hrs by luciferase reporter gene assay; format: cell-based
T4 sequence (P51449 whole entry): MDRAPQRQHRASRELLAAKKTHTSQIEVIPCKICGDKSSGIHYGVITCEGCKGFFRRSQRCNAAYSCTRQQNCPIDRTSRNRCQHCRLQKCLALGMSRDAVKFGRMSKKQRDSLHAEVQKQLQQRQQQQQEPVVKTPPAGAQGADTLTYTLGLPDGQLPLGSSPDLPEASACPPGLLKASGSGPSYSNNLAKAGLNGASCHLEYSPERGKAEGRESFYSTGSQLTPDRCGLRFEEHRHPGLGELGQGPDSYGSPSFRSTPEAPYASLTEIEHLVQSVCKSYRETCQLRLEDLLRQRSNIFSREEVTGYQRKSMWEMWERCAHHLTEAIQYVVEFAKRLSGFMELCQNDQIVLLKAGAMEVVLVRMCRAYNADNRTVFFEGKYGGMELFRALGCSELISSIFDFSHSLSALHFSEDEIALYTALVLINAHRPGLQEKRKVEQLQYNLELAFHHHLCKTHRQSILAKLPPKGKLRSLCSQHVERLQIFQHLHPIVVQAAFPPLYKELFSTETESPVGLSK
Summary of the method: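 Inverse agonism at RORα, RORβ or RORγ measured by reporter gene assay.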

[4] = Stability in human liver microsomes at 0.1 uM by LC-MS/MS analysis; format: ADME, microsome
[5] = Apparent permeability across apical to basolateral side in human Caco2 cells at 10 uM; format: ADME, cell-based; conditions: caco-2, 10 µM

Compound	IC50 (Androgen receptor) [nM]	Activity [1]	IC50 [2] [µM]	IC50 [3] [µM]	Stability [4]	Papp [5]
Cc1cc(C(O)(C(F)(F)F)C(F)(F)F)cc2c1[nH]c(=O)c1cc(F)ccc12	1800	inactive				
Cc1cc(C(O)(C(F)(F)F)C(F)(F)F)cc2c3ccc(F)cc3c(=O)n(C)c12			> 20			
Cc1cc(C(O)(C(F)(F)F)C(F)(F)F)cc2c1[nH]c(=O)c1ccccc12	> 20000		> 20	> 20	Stable	Permeable
